According to ChEMBL document CHEMBL1649179, “Pharmacokinetics of LB80331 and LB80317 following oral administration of LB80380, a new antiviral agent for chronic hepatitis B (CHB), in healthy adult subjects, CHB patients, and mice” (Antimicrob Agents Chemother, 2009):

Experiments:
[1] = tested on: Homo sapiens; assay: Tmax in chronic hepatitis B virus infected patient assessed as (1-((2-amino-9H-purin-9-yl)methyl)cyclopropoxy)me at 30 mg, po administered as single dose by LC-MS analysis; type: ADME, organism-based; conditions: in vivo
In short: (§1)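 Daily oral LB80380 was given to CHB patients over 4 weeks. Blood was drawn on day 1 and at steady state (weeks 2–4), predose and 0.5–24 h postdose. Plasma LB80331 (LLOQ 5 ng/ml) and LB80317 (LLOQ 10 ng/ml) were measured by LC-MS/MS after protein-precipitation extraction. Tmax was taken by noncompartmental analysis.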

[2] = tested on: Liver; assay: AUC (0 to 36 hrs) in CD-1 mouse liver assessed as (1-((2-amino-9H-purin-9-yl)methyl)cyclopropoxy)me at 30 mg/kg, po administered as single dose by LC-MS analysis; type: ADME, organism-based; design: time < 36 hr, dose 30 mg/kg, route oral; conditions: in vivo
In short: (§2)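 Male CD-1 mice given a single oral dose in 100% PEG 400. Samples extracted with perchloric acid and neutralized with ammonium bicarbonate. One aliquot assayed for the free analyte; the other treated with calf intestinal phosphatase to give the total including di-/triphosphates. Analysis by LC-MS/MS.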

[3] = tested on: Liver; assay: Half life in CD-1 mouse liver assessed as (1-((2-amino-9H-purin-9-yl)methyl)cyclopropoxy)me at 30 mg/kg, po administered as single dose by LC-MS analysis; type: ADME, organism-based; design: dose 30 mg/kg, route oral; conditions: in vivo; in short: as §2
[4] = tested on: Homo sapiens; assay: Cmax in chronic hepatitis B virus infected patient assessed as (1-((2-amino-9H-purin-9-yl)methyl)cyclopropoxy)me at 240 mg, po administered as single dose by LC-MS analysis; type: ADME, organism-based; design: dose 240 mg, route oral; conditions: in vivo
In short: (§3)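 CHB patients (HBsAg/HBeAg positive), six per dose cohort, given a first oral dose on day 1. Plasma sampled at baseline. Analysis by validated LC-MS/MS after protein precipitation with a stable-isotope internal standard; LLOQ 5 ng/ml for LB80331. Noncompartmental analysis gives Cmax and AUC0-∞.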

[5] = tested on: Plasma; assay: Tmax in CD-1 mouse plasma assessed as (1-((2-amino-9H-purin-9-yl)methyl)cyclopropoxy)me at 30 mg/kg, po administered as single dose by LC-MS analysis; type: ADME, organism-based; design: dose 30 mg/kg, route oral; conditions: in vivo
In short: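 Male CD-1 mice received 30 mg/kg orally in 100% PEG 400. Plasma and snap-frozen liver were taken from 3 mice per time point at 1, 2, 4, 6, 10, 24 and 36 h. Samples were extracted with perchloric acid and neutralized with ammonium bicarbonate. Free LB80331/LB80317 was measured directly by LC-MS/MS; total, including di- and triphosphates, was measured after calf intestinal phosphatase treatment.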

[6] = tested on: Homo sapiens; assay: AUC (0 to infinity) in chronic hepatitis B virus infected patient assessed as (1-((2-amino-9H-purin-9-yl)methyl)cyclopropoxy)me at 30 mg, po administered as single dose by LC-MS analysis; type: ADME, organism-based, Plasma; design: dose 30 mg, time infinity, route oral; conditions: in vivo; in short: as §3
[7] = tested on: Liver; assay: AUC (0 to infinity) in CD-1 mouse liver assessed as (1-((2-amino-9H-purin-9-yl)methyl)cyclopropoxy)me at 30 mg/kg, po administered as single dose by LC-MS analysis; type: ADME, organism-based; design: time infinity, dose 30 mg/kg, route oral; conditions: in vivo; in short: as §2
[8] = tested on: Homo sapiens; assay: Oral clearance in chronic hepatitis B virus infected patient assessed as (1-((2-amino-9H-purin-9-yl)methyl)cyclopropoxy)me at 240 mg, po qd for 4 weeks by LC-MS analysis; type: ADME, organism-based; conditions: in vivo, 672 h
In short: (§4)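 Oral LB80380 was given once daily for 4 weeks to CHB patients. Plasma LB80331 was quantified by validated LC-MS/MS after protein precipitation, with stable-isotope internal standard, at baseline and steady state (weeks 2–4), 0–24 h postdose. Noncompartmental CL/F was calculated as dose (adjusted for LB80380/LB80331 molecular weights) divided by AUC (AUC0-∞ single dose; AUC0-24 steady state).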

[9] = tested on: Liver; assay: Cmax in CD-1 mouse liver assessed as (1-((2-amino-9H-purin-9-yl)methyl)cyclopropoxy)me at 30 mg/kg, po administered as single dose by LC-MS analysis; type: ADME, organism-based; design: dose 30 mg/kg, route oral; conditions: in vivo; in short: as §2
[10] = tested on: Homo sapiens; assay: Half life in chronic hepatitis B virus infected patient assessed as (1-((2-amino-9H-purin-9-yl)methyl)cyclopropoxy)me at 240 mg, po qd for 4 weeks by LC-MS analysis; type: ADME, organism-based; conditions: in vivo, 672 h
In short: (§5)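 CHB patients given LB80380 orally once daily for 4 weeks. Plasma was sampled on day 1 and at steady state (weeks 2–4), predose and 0.5, 1, 2, 3, 4, 6, 8 and 24 h postdose. LB80331 was measured by validated LC-MS/MS (LLOQ 5 ng/ml). Terminal-phase apparent t1/2 came from noncompartmental analysis and was flagged if extrapolated AUC exceeded 20% of AUC0-24.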

[11] = tested on: Homo sapiens; assay: Half life in chronic hepatitis B virus infected patient assessed as (1-((2-amino-9H-purin-9-yl)methyl)cyclopropoxy)me at 30 mg, po administered as single dose by LC-MS analysis; type: ADME, organism-based; conditions: in vivo; in short: as §5
[12] = tested on: Homo sapiens; assay: Oral clearance in chronic hepatitis B virus infected patient assessed as (1-((2-amino-9H-purin-9-yl)methyl)cyclopropoxy)me at 120 mg, po qd for 4 weeks by LC-MS analysis; type: ADME, organism-based; conditions: in vivo, 672 h; in short: as §4
[13] = tested on: Homo sapiens; assay: Cmax in high fat diet fed healthy human assessed as (1-((2-amino-9H-purin-9-yl)methyl)cyclopropoxy)me at 60 mg, po administered as single dose by LC-MS analysis; type: ADME, organism-based; design: dose 60 mg, route oral; conditions: in vivo
In short: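 Healthy subjects given a single oral dose after an overnight fast or after a high-fat breakfast. Plasma LB80331 measured by validated LC-MS/MS (LLOQ 5 ng/ml) after protein precipitation. Cmax by noncompartmental analysis.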

[14] = tested on: Plasma; assay: AUC (0 to infinity) in CD-1 mouse plasma assessed as (1-((2-amino-9H-purin-9-yl)methyl)cyclopropoxy)me at 30 mg/kg, po administered as single dose by LC-MS analysis; type: ADME, organism-based; design: time infinity, dose 30 mg/kg, route oral; conditions: in vivo; in short: as §2
[15] = tested on: Homo sapiens; assay: Half life in chronic hepatitis B virus infected patient assessed as (1-((2-amino-9H-purin-9-yl)methyl)cyclopropoxy)me at 60 mg, po administered as single dose by LC-MS analysis; type: ADME, organism-based; conditions: in vivo; in short: as §5
[16] = tested on: Plasma; assay: Half life in CD-1 mouse plasma assessed as (1-((2-amino-9H-purin-9-yl)methyl)cyclopropoxy)me at 30 mg/kg, po administered as single dose by LC-MS analysis; type: ADME, organism-based; design: dose 30 mg/kg, route oral; conditions: in vivo; in short: as §2
[17] = tested on: Homo sapiens; assay: Tmax in chronic hepatitis B virus infected patient assessed as (1-((2-amino-9H-purin-9-yl)methyl)cyclopropoxy)me at 30 mg, po qd for 4 weeks by LC-MS analysis; type: ADME, organism-based; conditions: in vivo, 672 h; in short: as §1

Nc1ncc2ncn(CC3(OCP(=O)(O)O)CC3)c2n1 [BESIFOVIR]
Tmax [1]: 1.5 h | AUC [2]: 102 µM·h | t1/2 [3]: 2.8 h | Cmax [4]: 1076 ng/mL | Tmax [5]: 1 h | AUC [6]: 1069 ng·h/mL | AUC [7]: 102 µM·h | CL/F [8]: 416 mL/min | Cmax [9]: 44 µM | t1/2 [10]: 3.3 h | t1/2 [11]: 2.5 h | CL/F [12]: 304 mL/min | Cmax [13]: 246 ng/mL | AUC [14]: 17 µM·h | t1/2 [15]: 3 h | t1/2 [16]: 2 h | Tmax [17]: 2 h
